Laboratory results as given in ChEMBL document CHEMBL1165919, “Synthesis, vasorelaxant activity and antihypertensive effect of benzo[d]imidazole derivatives” (Bioorg Med Chem, 2010).
Calls of active or inactive are those of the source. The calls are words filed in the database; no cut-off is given here.

Experiments:
Aorta [1] = experiment: Vasorelaxant activity in Wistar rat endothelium-intact thoracic aortic ring assessed as inhibition of noradrenaline-induced contraction treated after noradrenaline challenge measured after 60 mins; format: functional, tissue-based; details: 1 h
Summary of the method: (§1)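 Thoracic aorta came from male Wistar rats (250–350 g), cleaned and cut into 4–5 mm rings. Endothelium was rubbed off some rings with forceps and its absence confirmed by no relaxation to carbachol. Rings were washed every 30 min for 2 h, pre-contracted with noradrenaline (0.1), then given the test agent cumulatively. Concentration-response curves (n=5–6, mean ± SEM) were fitted nonlinearly to give EC50.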

Aorta [2] = experiment: Vasorelaxant activity in Wistar rat endothelium-denuded thoracic aortic ring assessed as inhibition of noradrenaline-induced contraction treated after noradrenaline challenge measured after 60 mins; format: functional, tissue-based; summary of the method: as §1
Aorta [3] = experiment: Ratio of pimobendan EC50 to compound EC50 for vasorelaxant activity in pre-contracted Wistar rat endothelium-intact thoracic aortic ring; format: functional
Rattus norvegicus [4] = experiment: Antihypertensive activity in po dosed SHR rat assessed as decrease in systolic blood pressure after 6 hrs; format: functional, organism-based; details: Artery
Rattus norvegicus [5] = experiment: Antihypertensive activity in SHR rat assessed as moderate decrease in systolic blood pressure at 50 mg/kg, po after 6 hrs; format: functional, organism-based; parameters: dose 50 mg/kg; details: Artery
Rattus norvegicus [6] = experiment: Antihypertensive activity in SHR rat assessed as sustained decrease in systolic blood pressure at 100 mg/kg, po after 6 hrs; format: functional, organism-based; parameters: dose 100 mg/kg; details: Artery
Rattus norvegicus [7] = experiment: Antihypertensive activity in SHR rat assessed as effect on heart rate at 50 mg/kg, po after 6 hrs; format: functional, organism-based; parameters: dose 50 mg/kg
Rattus norvegicus [8] = experiment: Antihypertensive activity in SHR rat assessed as effect on heart rate at 100 mg/kg, po after 6 hrs; format: functional, organism-based; parameters: dose 100 mg/kg
Rattus norvegicus [9] = experiment: Antihypertensive activity in SHR rat assessed as effect on heart rate at 25 mg/kg, po after 6 hrs; format: functional, organism-based; parameters: dose 25 mg/kg
Rattus norvegicus [10] = experiment: Antihypertensive activity in SHR rat assessed as decrease in systolic blood pressure at 25 mg/kg, po after 6 hrs; format: functional, organism-based; parameters: dose 25 mg/kg; details: Artery
Rattus norvegicus [11] = experiment: Antihypertensive activity in SHR rat assessed as moderate decrease in systolic blood pressure at 50 mg/kg, po after 6 hrs; details: Artery
[12] = Rattus norvegicus, Wistar, Aorta, 1 h
[13] = Rattus norvegicus, Wistar, Aorta, 1 h, read-out: EC50

SMILES | EC50 (Aorta [1]) [µM] | EC50 (Aorta [2]; [13]) [µM] | Emax (Aorta [1]) [%] | Emax (Aorta [2]; [12]) [%] | also measured
CCOC(=O)C1=C(C)NC(C)=C(C(=O)OC)C1c1cccc([N+](=O)[O-])c1 (stereo not drawn) [NITRENDIPINE] |  | 0.03 |  | 98.9 | 
COc1cc(-c2nc3cc([N+](=O)[O-])ccc3[nH]2)ccc1O | 1.81 | 19.5 | 91.7 | 55.2 | Ratio EC50 (Aorta [3]): 2.5; Activity (Rattus norvegicus [4]): Dose-dependent effect; Activity (Rattus norvegicus [5]): Active; Activity (Rattus norvegicus [6]): Active; Activity (Rattus norvegicus [7]): inactive; Activity (Rattus norvegicus [8]): inactive; Activity (Rattus norvegicus [9]): inactive; Activity (Rattus norvegicus [10]): inactive; Activity (Rattus norvegicus [11]): Active
FC(F)(F)c1ccc2[nH]c(-c3ccc4c(c3)OCO4)nc2c1 | 38.5 | 77.4 | 101 | 99.6 | 
COc1ccc(-c2nc3cc(C4=NNC(=O)CC4C)ccc3[nH]2)cc1 (stereo not drawn) [PIMOBENDAN] | 4.67 |  | 93.2 |  | 
C[C@H](CS)C(=O)N1CCC[C@H]1C(=O)O |  |  |  |  | Activity (Rattus norvegicus [11]): Active
CC(C)Oc1ccccc1-c1nc2cc([N+](=O)[O-])ccc2[nH]1 | 4.89 | 14.1 | 80.7 | 31.7 | 
CCOc1ccccc1-c1nc2cc(C(F)(F)F)ccc2[nH]1 | 548 | 549 | 91 | 19.8 | 
COc1ccc(-c2nc3cc([N+](=O)[O-])ccc3[nH]2)cc1OC | 2.5 | 302 | 75 | 36.3 | 
C[N+](C)(C)CCOC(N)=O.[Cl-] [CARBACHOL] | 0.51 |  | 106 |  | EC50 (Aorta [2]): Not Active; Emax (Aorta [2]): inactive
COc1ccc(-c2nc3cc([N+](=O)[O-])ccc3[nH]2)c(OC)c1OC | 3.23 | 43.6 | 90 | 58.9 | 
CN(C)c1ccc(-c2nc3cc(C(F)(F)F)ccc3[nH]2)cc1 | 550 | 550 | 63.2 | 30.9 | 

Continued by falling EC50 (Aorta [1]), values first:

EC50 (Aorta [1]) [µM] | EC50 (Aorta [2]; [13]) [µM] | SMILES | Emax (Aorta [1]) [%] | Emax (Aorta [2]; [12]) [%] | also measured
524 | 524 | CCCOc1ccc(-c2nc3cc(C(F)(F)F)ccc3[nH]2)cc1 | 51 | 19 | 
369 | 468 | FC(F)(F)c1ccc2[nH]c(-c3ccccc3)nc2c1 | 91.2 | 75.6 | 
219 | 219 | Oc1ccc(-c2nc3cc(C(F)(F)F)ccc3[nH]2)cc1 | 51.1 | 37 | 
210 | 575 | COc1ccccc1-c1nc2cc(C(F)(F)F)ccc2[nH]1 | 75.1 | 45.7 | 
34.8 | 140 | COc1cc(-c2nc3cc(C(F)(F)F)ccc3[nH]2)ccc1O | 99.5 | 97.7 | 
4.93 | 35.1 | O=[N+]([O-])c1ccc2[nH]c(-c3ccccc3)nc2c1 | 73.8 | 60.5 | 
3.71 | 15 | CCOc1ccccc1-c1nc2cc([N+](=O)[O-])ccc2[nH]1 | 84.8 | 46.4 | 
3.18 | 15 | O=[N+]([O-])c1ccccc1-c1nc2cc(C(F)(F)F)ccc2[nH]1 | 93.2 | 85.3 | 
